From ChEMBL document CHEMBL1158382 (Eur J Med Chem, 2009)

Assays:
[1] = system: Rattus norvegicus; test: Antiinflammatory activity in Albino rat assessed as inhibition of carrageenan-induced paw edema at 300 umol/kg, po administered 1 hr before carrageenan challenge and measured 3 hrs after carrageenan challenge
[2] = system: Mus musculus; test: Analgesic activity in Albino mouse assessed as inhibition of acetic acid-induced writhing at 300 umol/kg, po administered 1 hr before acetic acid challenge and measured 10 mins after acetic acid challenge; assay type: functional
How it was run: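 Mice of both sexes (18–23 g) dosed orally as a suspension in 5% Arabic gum in saline; vehicle controls got an equal volume. Acetic acid 0.6% (0.1 mL/10 g) given i.p. 1 h later. Constrictions per animal counted for 20 min, starting 10 min after the injection. Value is % inhibition of constrictions versus vehicle group, mean ± SEM, N = 8–10.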

[3] = system: Rattus norvegicus; test: Gastrointestinal toxicity in Albino rat assessed ulcer index at 300 umol/kg, po; settings: in vivo
[4] = Ratio of IC50 for COX1 to IC50 for COX2

Row | Compound | inhibition in vivo at 300 µmol/kg [1] | inhibition in vivo at 300 µmol/kg [2] | UI [3] | Ratio IC50 [4]
1 | CC1=C(CC(=O)N2CCSCC2)c2cc(F)ccc2/C1=C\c1ccc(S(C)(=O)=O)cc1 | 11% | 48% | 4 | –
2 | CC1=C(CC(=O)O)c2cc(F)ccc2/C1=C\c1ccc([S+](C)[O-])cc1 (configuration not stated) | 67% | 49% | – | –
3 | CNC(=O)CC1=C(C)/C(=C/c2ccc(S(C)(=O)=O)cc2)c2ccc(F)cc21 | 35% | 43% | 0 | –
4 | COc1ccc2c(c1)c(CC(=O)Nc1cccnc1)c(C)n2C(=O)c1ccc(Cl)cc1 | – | – | – | 1300
5 | CC1=C(CC(=O)N2CCOCC2)c2cc(F)ccc2/C1=C\c1ccc(S(C)(=O)=O)cc1 | 4% | 22% | 0 | –
6 | CCNC(=O)CC1=C(C)/C(=C/c2ccc(S(C)(=O)=O)cc2)c2ccc(F)cc21 | 27% | 59% | 0 | –
7 | CCCCNC(=O)CC1=C(C)/C(=C/c2ccc(S(C)(=O)=O)cc2)c2ccc(F)cc21 | 7% | 35% | 2 | –
8 | Cc1ccc(Cl)c(Nc2ccccc2C(=O)NCCOc2ccccc2)c1Cl | – | – | – | 440
9 | Cc1ccc(Cl)c(Nc2ccccc2C(=O)O)c1Cl | – | – | – | 0.72
10 | Cc1ccc(Cl)c(Nc2ccccc2C(=O)NCCCCl)c1Cl | – | – | – | 40
11 | CNC(=O)CC1=C(C)/C(=C/c2ccc([S+](C)[O-])cc2)c2ccc(F)cc21 (configuration not stated) | – | 6% | – | –
12 | COC(=O)CC1=C(C)/C(=C/c2ccc(S(C)(=O)=O)cc2)c2ccc(F)cc21 | 15% | 21% | 0 | –
13 | CCN(CC)C(=O)CC1=C(C)/C(=C/c2ccc(S(C)(=O)=O)cc2)c2ccc(F)cc21 | 27% | 14% | 1 | –
14 | CC1=C(CC(=O)Nc2ccccc2)c2cc(F)ccc2/C1=C\c1ccc(S(C)(=O)=O)cc1 | 12% | 19% | 0 | –
15 | CC1=C(CC(=O)O)c2cc(F)ccc2/C1=C\c1ccc(S(C)(=O)=O)cc1 [EXISULIND] | 48% | 34% | – | –
16 | Cc1ccc(-c2cc(C(F)(F)F)nn2-c2ccc(S(N)(=O)=O)cc2)cc1 [CELECOXIB] | 35% | 56% | – | –
17 | Cc1ccc(Cl)c(Nc2ccccc2C(=O)NOCc2ccc([N+](=O)[O-])cc2)c1Cl | – | – | – | 273
18 | CCCNC(=O)CC1=C(C)/C(=C/c2ccc(S(C)(=O)=O)cc2)c2ccc(F)cc21 | 20% | 39% | 1.4 | –
19 | CC1=C(CC(=O)N2CCCCC2)c2cc(F)ccc2/C1=C\c1ccc(S(C)(=O)=O)cc1 | 19% | 36% | 0 | –
